These results are taken from ChEMBL document CHEMBL2093137, “WHO-TDR NTD Screening”.

Converted amounts (≈) assume the structure as drawn.

Data set [1] can be described thus: WHO-TDR: Cytotoxicity. The data set is classed as toxicity, cell-based. The following applies: human, MRC5 cells.
The next data set has as its system Plasmodium falciparum K1. The data set can be described thus: WHO-TDR: Malaria. The data set is classed as functional, organism-based, Homo sapiens. The following applies: Erythrocyte. The method, boiled down: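 Following previously published standard procedures, with a reference drug serving as positive control, compounds were tested on the Plasmodium falciparum K1 strain inside human red blood cells. The 10,000-compound diverse set came from Life Chemicals after filtering for drug-likeness and reactive groups. Potency against the parasite appears as IC50.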

A further data set relates to Trypanosoma cruzi. Kind of data set: WHO-TDR: Chagas disease. The data set is classed as functional, organism-based, Homo sapiens. The following applies: MRC5. The method, boiled down: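 Following previously published standard procedures, with a reference drug as positive control, a whole-organism assay was run on Trypanosoma cruzi Tulahuen CL2 beta-galactosidase strain amastigotes inside MRC-5SV2 human lung fibroblast host cells. The 10,000 compounds tested formed a diverse Life Chemicals library filtered for drug-likeness and reactive groups. Results are expressed as IC50 for antiparasitic potency.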

In data set [2] the test system is Trypanosoma brucei brucei. The data set can be described thus: WHO-TDR: Human African Trypanosomiasis (HAT). Type of data set: functional, organism-based. The following applies: Squib-427. Summed up: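 Bloodstream forms of the Trypanosoma brucei Squib 427 strain were tested in a whole-organism screen with a diverse library from Life Chemicals of 10,000 compounds. Before screening, the library was filtered for drug-likeness and for reactive groups. The assay used previously published standard procedures and included reference drugs as positive controls. Potency against the parasite is expressed as IC50.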

For another data set, the system named is Leishmania infantum. The data set can be described thus: WHO-TDR: Leishmaniasis. Type of data set: functional, organism-based, Mus musculus. The following applies: Macrophage. The method, boiled down: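 Following previously published standard procedures, a whole-organism screen was run on Leishmania infantum MHOM/MA(BE)/67 amastigotes within murine peritoneal macrophages, with a reference drug as positive control. The 10,000 compounds tested formed a diverse Life Chemicals library filtered for drug-likeness and reactive groups. Potency against the parasite is reported as IC50.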

The test system of another data set is Onchocerca ochengi. Kind of data set: WHO-TDR: Onchocerciasis. Type of data set: functional. The arrangement: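 at 12.5 µM on microfilariae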. Summed up:
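Onchocerca ochengi or Onchocerca lienalis, animal pathogens used as surrogates for the human parasite, were screened as whole microfilariae against a 10,000-compound diverse library from Life Chemicals. The reported measures of activity are percent inhibition and IC50.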

In the next data set the test system is Brugia malayi. The data set can be described thus: WHO-TDR: Lymphatic Filariasis. The arrangement: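 tested at 10 µM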. Type of data set: functional. Summed up:
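Percent inhibition and IC50 describe activity against Brugia malayi microfilariae in a whole-organism screen. The screen used previously published standard procedures with reference drugs as positive controls. Compounds came from a diverse Life Chemicals library of 10,000, filtered for drug-likeness and reactive groups.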

As for `CCSc1nnc(NC(=O)c2cc(=O)c(OCc3ccc(F)cc3)cn2C)s1`, the IC50 (in data set [1]; in the data set with Plasmodium falciparum K1; in the data set with Trypanosoma cruzi; in data set [2]; in the data set with Leishmania infantum) was above 12.6 µg/mL throughout. Besides, the “% Inhibition” value in the data set on Onchocerca ochengi is recorded as 100%; in the data set on Brugia malayi it was 0%.

Take `COc1cc(NCCNC(=O)C(C)C)nc(OC)n1`: the concentration for half-maximal inhibition (IC50) in data set [1] is above 8.05 µg/mL; with Plasmodium falciparum K1 it was above 8.05 µg/mL; in the data set on Trypanosoma cruzi, above 8.05 µg/mL; in data set [2], above 8.05 µg/mL; in the data set on Leishmania infantum it was 0.261 µg/mL (≈ 0.973 µM). The “% Inhibition” value in the data set with Onchocerca ochengi and in the data set on Brugia malayi was 0% throughout.

Regarding `CCOC(=O)N1CCC(NC(=O)CCc2csc(NC(=O)c3ccccc3)n2)CC1`, the IC50 in data set [1] is 4.08 µg/mL (≈ 9.49 µM); with Plasmodium falciparum K1, 10.6 µg/mL (≈ 24.6 µM); with Trypanosoma cruzi it was above 12.9 µg/mL; in data set [2], above 12.9 µg/mL; in the data set on Leishmania infantum, above 12.9 µg/mL. Also, the “% Inhibition” value in the data set on Onchocerca ochengi is on record as 100%; with Brugia malayi, 0%.

For the molecule `Cc1cc(C)c(S(=O)(=O)N2CCN(c3ccc(Nc4ccncc4)nn3)CC2)cc1C`, the IC50 in data set [1] worked out at 1.94 µg/mL (≈ 4.43 µM); in the data set with Plasmodium falciparum K1, 0.473 µg/mL (≈ 1.08 µM); in the data set with Trypanosoma cruzi it was 0.782 µg/mL (≈ 1.78 µM); in data set [2] it was 3.61 µg/mL (≈ 8.23 µM); in the data set on Leishmania infantum, 4.26 µg/mL (≈ 9.71 µM). The “% Inhibition” value in the data set on Onchocerca ochengi and in the data set with Brugia malayi was 0% in each case.

For `O=C(CCc1csc(NC(=O)c2ccco2)n1)Nc1ccc(Cl)cc1`, the IC50 in data set [1] was above 11.3 µg/mL; in the data set with Plasmodium falciparum K1 it was above 11.3 µg/mL; in the data set with Trypanosoma cruzi, 3.67 µg/mL (≈ 9.77 µM); in data set [2] it was above 11.3 µg/mL; in the data set on Leishmania infantum it was above 11.3 µg/mL. Moreover, the figures for the “% Inhibition” value with Onchocerca ochengi and in the data set on Brugia malayi were 100% and 0%, respectively.

For the molecule `CCC(Sc1ccc(NC(=O)c2cccc(F)c2)nn1)C(=O)OC` (stereo unspecified), the IC50 in data set [1] is 9.15 µg/mL (≈ 26.2 µM); in the data set with Plasmodium falciparum K1, above 10.5 µg/mL; in the data set with Trypanosoma cruzi it was above 10.5 µg/mL; in data set [2], above 10.5 µg/mL; with Leishmania infantum, above 10.5 µg/mL. For the same molecule, the entries for the “% Inhibition” value in the data set on Onchocerca ochengi and in the data set on Brugia malayi were 100% and 0%, respectively.

On to `CCOc1ncccc1C(=O)Nc1c(C)nc2sc(C)c(C)n2c1=O`, for which the IC50 in data set [1] was above 10.8 µg/mL; with Plasmodium falciparum K1, above 10.8 µg/mL; in the data set with Trypanosoma cruzi it was above 10.8 µg/mL; in data set [2], above 10.8 µg/mL; in the data set with Leishmania infantum, 0.348 µg/mL (≈ 0.971 µM). Further, the “% Inhibition” value with Onchocerca ochengi and in the data set on Brugia malayi was 0% throughout.

As for `O=C(Cc1csc(Nc2ccc(F)cc2)n1)N1CCN(c2ncccn2)CC1`, the IC50 in data set [1] is above 12 µg/mL; with Plasmodium falciparum K1, above 12 µg/mL; with Trypanosoma cruzi, 5.13 µg/mL (≈ 12.9 µM); in data set [2], above 12 µg/mL; in the data set with Leishmania infantum, above 12 µg/mL. The “% Inhibition” value in the data set on Onchocerca ochengi amounted to 100%; in the data set with Brugia malayi, 20%.

`COc1ccccc1CCNC(=O)CCc1csc(NC(=O)c2cccs2)n1`: the IC50 in data set [1] is 5.79 µg/mL (≈ 13.9 µM); in the data set with Plasmodium falciparum K1 it was above 12.5 µg/mL; in the data set on Trypanosoma cruzi, 3.8 µg/mL (≈ 9.15 µM); in data set [2], 4.19 µg/mL (≈ 10.1 µM); with Leishmania infantum, 5.26 µg/mL (≈ 12.7 µM). Further, the “% Inhibition” value in the data set on Onchocerca ochengi is recorded as 100%; in the data set on Brugia malayi, 0%.

Regarding `COc1ccc(-c2cn3c(CCC(=O)NCCc4c[nH]c5ccccc45)csc3n2)cc1`, the IC50 was above 13.3 µg/mL in data set [1]; 13.3 µg/mL (≈ 30 µM) in the data set on Plasmodium falciparum K1; 2.66 µg/mL (≈ 5.99 µM) in the data set with Trypanosoma cruzi; 0.382 µg/mL (≈ 0.859 µM) in data set [2]; above 13.3 µg/mL in the data set on Leishmania infantum. Further, the results for the “% Inhibition” value with Onchocerca ochengi and with Brugia malayi were 100% and 20%, respectively.

As to `O=C(Cc1csc(Nc2cccc(Cl)c2)n1)NCc1ccccn1`, the IC50 in data set [1] is 1.76 µg/mL (≈ 4.91 µM); with Plasmodium falciparum K1 it was above 10.8 µg/mL; in the data set on Trypanosoma cruzi, 1.71 µg/mL (≈ 4.75 µM); in data set [2] it was above 10.8 µg/mL; with Leishmania infantum, 2.55 µg/mL (≈ 7.11 µM). The “% Inhibition” value in the data set with Onchocerca ochengi was found to be 100%; with Brugia malayi it was 0%.

For the molecule `Cc1cccc2sc(NC(=O)CCc3csc(NC(=O)c4ccco4)n3)nc12`, the half-inhibitory concentration (IC50) is above 12.4 µg/mL in data set [1]; above 12.4 µg/mL in the data set on Plasmodium falciparum K1; above 12.4 µg/mL with Trypanosoma cruzi; above 12.4 µg/mL in data set [2]; 0.843 µg/mL (≈ 2.04 µM) in the data set on Leishmania infantum. The “% Inhibition” value in the data set with Onchocerca ochengi is 100%; with Brugia malayi, 0%.

As for `Cc1cc(=O)[nH]c(-n2nc(-c3cccs3)cc2NC(=O)C2(c3ccc(Cl)cc3)CCCC2)n1`, the IC50 in data set [1] worked out at 0.682 µg/mL (≈ 1.42 µM); with Plasmodium falciparum K1, 4.97 µg/mL (≈ 10.4 µM); with Trypanosoma cruzi, 0.466 µg/mL (≈ 0.971 µM); in data set [2], 0.412 µg/mL (≈ 0.858 µM); with Leishmania infantum, 0.517 µg/mL (≈ 1.08 µM). For the same molecule, the “% Inhibition” value was found to be 75% in the data set with Onchocerca ochengi and 0% in the data set with Brugia malayi.
